This is a sample that favours compounds with a hit; in the whole collection about 1.1% have one here.
CAL PDZ FP-1 = CAL PDZ peptide-binding inhibitors, primary screen, biochemical, fluorescence polarization, Cer-tagged CAL PDZ, HTS | Golgi-associated PDZ and coiled-coil motif-containing protein (Homo sapiens), Q9HD26 | purified CAL PDZ, TMR-peptide fluorescence polarization, 1 h | inhibition, % at 20 µM | 330,000 tested, 0.02% active;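 active = highest replicate inhibition of at least 40%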;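 also: plate controls were DMSO neutral control wells for no effect and unlabeled competitor peptide control wells for full effect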
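System: tagged CAL PDZ domain. Schedule: 1 h room-temperature incubation prior to read. Signal: fluorescence polarization (mP). Measure: percent inhibition from loss of millipolarization.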
C-LANA FP = inhibitors of KSHV C-LANA binding to DNA, primary screen, biochemical, fluorescence polarization, FAM-LBS DNA, MBP-C-LANA, single point. 340,000 tested, 0.078% active. AID 504423, 2011. Kaposi's sarcoma herpesvirus LANA C-terminal domain (residues 932-1162) DNA binding. inhibition, % at 9 µM;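 active = highest replicate inhibition at or above 60% at 9 µM, even if other replicates fall short; inactive = all replicates below 60% inhibition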;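 also: 0% = neutral control wells and 100% = 4 µM acridine orange control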
miR-122 sensor = miR-122 Renilla sensor signal increase in Huh7, primary screen, miR-122 inhibitor project, cell-based, single point, plate reader; Huh7 miR-122 Renilla luciferase sensor, 48 h; neutral wells = 0, positive control = 100; activation (reporter increase), % at 12.5 µM; 340,000 tested, 0.3% active; AID 602342, 2012;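 active = mean replicate activation score at least 90 and every replicate individually at or above 90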;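 also: higher luciferase means less miR-122 activity so hits act as miR-122 inhibitors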
CAL PDZ FP-2 = untagged CAL PDZ binding inhibitors, primary screen, biochemical, fluorescence polarization, HTS; Golgi-associated PDZ and coiled-coil motif-containing protein (Homo sapiens), Q9HD26; purified CAL PDZ, TMR-peptide fluorescence polarization, 1 h; inhibition, % at 24.9 µM; 300,000 tested, 0.92% active;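 active = mean inhibition of at least 30% with at least half of replicates also reaching 30%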;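 also: 0% = DMSO neutral control and 100% = excess unlabeled competitor peptide PRC23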
Keap1-Nrf2 PPI = Keap1-Nrf2 protein-protein interaction inhibitors, primary screen, biochemical, fluorescence polarization, single point; 340,000 tested, 0.15% active; Keap1 Kelch-Nrf2 peptide fluorescence polarization, 1536-well; Kelch-like ECH-associated protein 1 (Homo sapiens), Q14145; AID 504523, 2011; inhibition, % at 9.4 µM; in the data active = inhibition above about 12%;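 also: human Keap1 Kelch domain with fluorescein labeled Nrf2 9mer peptide probe; 0% = neutral control wells and 100% = peptide positive control; higher means more block of Keap1 binding to Nrf2 peptide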
Target sequence (Q14145 whole entry, looked up, the tested form may be a part): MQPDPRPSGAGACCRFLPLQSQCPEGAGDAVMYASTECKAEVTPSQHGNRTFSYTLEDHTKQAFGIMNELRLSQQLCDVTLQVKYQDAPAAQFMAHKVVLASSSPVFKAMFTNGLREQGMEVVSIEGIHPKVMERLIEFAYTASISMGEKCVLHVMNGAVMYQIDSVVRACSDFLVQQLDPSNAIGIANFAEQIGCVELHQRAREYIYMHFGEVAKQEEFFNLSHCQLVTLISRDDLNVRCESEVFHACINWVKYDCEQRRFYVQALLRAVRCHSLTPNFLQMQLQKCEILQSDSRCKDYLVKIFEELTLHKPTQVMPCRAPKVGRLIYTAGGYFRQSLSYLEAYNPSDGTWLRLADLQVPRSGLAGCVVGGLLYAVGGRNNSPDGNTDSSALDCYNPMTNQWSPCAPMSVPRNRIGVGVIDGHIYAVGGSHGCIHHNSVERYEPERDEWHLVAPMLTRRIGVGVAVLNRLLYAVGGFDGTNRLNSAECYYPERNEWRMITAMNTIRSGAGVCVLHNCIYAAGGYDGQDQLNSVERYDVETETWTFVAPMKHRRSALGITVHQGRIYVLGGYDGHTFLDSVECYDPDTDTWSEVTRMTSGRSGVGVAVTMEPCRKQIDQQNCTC
Starred values were filed as active, the others as inactive; x = no result shown; [ ] = dose if it differs, or a comment.

SMILES	CAL PDZ FP-1	C-LANA FP	miR-122 sensor	CAL PDZ FP-2	Keap1-Nrf2 PPI
CCN(C(=O)c1ccc2c(SCC(=O)O)c3c(nc2c1)CCC3)c1cc(Cl)ccc1OC	0.4	0.0	4.4	101.3*	-0.2
N=c1c(S(=O)(=O)c2ccccc2)cc2c(=O)n3ccccc3nc2n1Cc1cccnc1	-2.6	7.9	-2.9	-0.8	2.1
C=CCn1c(-c2cccc3ccccc23)n[nH]c1=S	-0.8	2.5	-2.7	49.7*	-5.1
CCC(=O)N1[C@@H](CO)[C@@H](c2ccc(-c3ccc(F)cc3)cc2)[C@@H]1CNC(C)=O	x	x	-7.1[16.7 µM]	x	x
C=CCOc1cccc(C(=O)N2CCCC(CCC(=O)NCc3ccccc3F)C2)c1 (configuration not stated)	-0.4	-0.1	x	73.7*	-4.5
COc1ccc(S(=O)(=O)Nc2ccc3c(c2)COC3=O)cc1OC	-2.1	-1.3	150.4*	0.2	-3.5
Cc1ccccc1Nc1nc(N)nc(CN2C(=O)NC3(CCCCC3C)C2=O)n1 (configuration not stated)	-1.2	-1.8	16.8	50.0*	-2.2
C[C@H]1CN([C@@H](C)CO)C(=O)CCCn2nncc2CO[C@H]1CN(C)Cc1ccc(Cl)c(Cl)c1	x	x	-1.4[16.7 µM]	x	x
CCc1cc(=O)oc2c(CNCc3ccc(OC)cc3OC)c(O)c(Cl)cc12	-1.3	1.8	-3.8	-4.8	1.3
COc1ccc(NS(=O)(=O)c2ccc(Br)cc2)cn1	-3.3	0.8	6.5	-0.7	-2.0
O=C(COC(=O)C1=COCCO1)Nc1ccc(Br)cc1Br	-0.3	-1.5	-5.8	43.0*	-0.6
O=S(=O)(NCc1ccc(Cl)cc1Cl)c1ccc(N2CCOCC2)nc1	-1.2	0.1	5.0	36.4*	4.2
O=C(COC(=O)c1cccc(-n2cnnn2)c1)Nc1c(Cl)cccc1C(F)(F)F	-2.1	0.9	-0.6	61.9*	0.5
O=C(C[C@@H]1C[C@H]2c3cc(NS(=O)(=O)c4ccc(F)cc4)ccc3O[C@H]2[C@H](CO)O1)NCc1ccc(Cl)cc1	x	x	64.5[16.7 µM]	x	x
COc1ccc(Oc2nc(-c3ccccn3)ncc2OC)cc1	-0.5	-1.2	x	5.5	0.7
c1ccc(CCC2CCCCN2Cc2cn[nH]c2-c2cc3ccccc3o2)nc1 (configuration not stated)	-0.7	-1.2	1.3	101.2*	-3.6
COc1ccc(-c2nnn(CC(=O)N(CCN3CCOCC3)C(C(=O)NC3CCCCC3)c3ccco3)n2)cc1 (configuration not stated)	-1.6	0.2	x	-1.8	-5.8
CCOC(=O)CCn1c(=S)n(CCC(=O)OCC)c2ccccc21	1.2	-0.6	x	54.9*	0.4
COCCn1c(SCc2ccc(OC)c(F)c2)nc2ccccc2c1=O	-0.7	1.9	x	x	-1.7
C[C@@H]1CN([C@@H](C)CO)C(=O)c2cc(NC(=O)Cc3ccccc3)ccc2O[C@H]1CN(C)S(=O)(=O)c1ccc(F)cc1	x	x	2.2[16.7 µM]	x	x
COc1cc(CC(=O)NCC(C)(C)N2CCOCC2)cc(OC)c1OC	-0.3	-2.5	1.2	55.1*	5.7
Cc1ccc(S(=O)(=O)N(C)C[C@@H]2OCCCC[C@@H](C)Oc3ccc(NC(=O)CCC(F)(F)F)cc3C(=O)N([C@H](C)CO)C[C@@H]2C)cc1	x	x	5.5[16.7 µM]	x	x
COC(=O)c1cc(S(=O)(=O)NCCN2CCN(c3ccccc3F)CC2)c[nH]1	-1.4	0.2	1.3	46.6*	4.5
C[C@H]1CN([C@@H](C)CO)S(=O)(=O)c2ccc(C3=CCCC3)cc2O[C@H]1CN(C)Cc1ccccc1	x	x	-10.8[16.7 µM]	x	x
Cc1ccc(S(=O)(=O)Cc2cc(F)c([N+](=O)[O-])cc2[N+](=O)[O-])cc1	-1.4	0.9	-21.1	47.1*	0.2
SMILES	CAL PDZ FP-1	C-LANA FP	miR-122 sensor	CAL PDZ FP-2	Keap1-Nrf2 PPI
Cc1ccc(Nc2nc(NCC3CCCO3)nc(N)c2[N+](=O)[O-])cc1C (configuration not stated)	0.1	-0.9	-3.1	30.5*	3.1
O=C(NCCCN1CCOCC1)[C@H]1N[C@H]2c3ccc(C4=CCCC4)c(=O)n3C[C@H]2[C@@H]1CO	x	x	0.1[16.7 µM]	x	x
Cc1ccc(-n2nnnc2SCC(=O)N2c3ccccc3NC(=O)C2(C)C)cc1	-1.3	0.3	160.3*	-0.8	-4.0
CSc1ccc(S(=O)(=O)NC2CC3CCC2C3)cc1 (configuration not stated)	1.9	-0.2	104.4*	-2.3	1.3
COc1cc(S(=O)(=O)N2CCOCC2)ccc1NC(=O)CSc1n[nH]c(=O)[nH]c1=O	-2.9	2.1	144.1*	0.0	-1.2
CN(C)CC(=O)Nc1ccc2c(c1)[C@@H]1C[C@@H](CC(=O)NCc3ccccc3)O[C@@H](CO)[C@@H]1O2	x	x	0.3[16.7 µM]	x	x
COc1ccc(CNC(=O)C[C@@H]2C[C@@H]3c4cc(NC(=O)CC5CC5)ccc4O[C@@H]3[C@H](CO)O2)cc1	x	x	-0.6[16.7 µM]	x	x
Cc1noc(C)c1NC(=O)Nc1ccc2c(c1)C(=O)N([C@@H](C)CO)C[C@@H](C)[C@@H](CN(C)S(=O)(=O)c1ccc(F)cc1)OCCCC[C@@H](C)O2	x	x	-1.3[16.7 µM]	x	x
O=C(CCN1CCCCC1)NCC[C@@H]1CC[C@@H](NC(=O)Cc2cccnc2)[C@@H](CO)O1	x	x	-12.6[16.7 µM]	x	x
CCC(C)(C)NC(=O)C1CCN(c2nc(OC)nc(OC)n2)CC1	0.8	-0.2	x	34.2*	2.1
c1ccc(-c2cc(-c3ccc(N4CCOCC4)cc3)nc3ccccc23)cc1	-0.7	-0.1	-10.7	37.0*	-0.8
COc1ccc(N=C(c2ccccc2)c2c(C)[nH]n(-c3ccccc3)c2=O)c(OC)c1	-1.2	0.7	-1.3	36.3*	3.9
C[C@]12c3[nH]c4cc(-c5ccco5)ccc4c3CCN1C(=O)[C@@H](CC(=O)NCCC1=CCCCC1)C[C@@H]2C(=O)N1CCCCC1	0.4	0.8	-0.5	47.8*	-6.9
COc1ccc(CCN(C)C(=O)c2c(C)nn(CC(C)C)c2Cl)cc1OC	-1.2	-1.1	-6.7	103.5*	-0.1
Cc1ccc(NC(=O)C(OC(=O)c2ccc(O)cc2)c2ccccc2)cc1Cl (configuration not stated)	-1.7	-0.3	2.3	-3.3	-6.8
CC1=CC(C)(C)Nc2ccc(OC(=O)CN3C(=O)c4ccccc4C3=O)cc21	0.0	1.3	x	-4.6	-0.9
COc1cccc(NC(=O)CSc2nn3c(=O)c(C)nnc3s2)c1	-1.9	-1.7	2.1	-1.7	-2.5
O=C(Nc1ccccc1)NC1CCN(Cc2c(F)cccc2Cl)CC1	0.1	-0.5	-0.9	-3.0	-2.9
COC(=O)[C@H](CC(C)C)NC(=O)NCCC1=CCCCC1	-0.3	0.2	x	75.9*	-2.6
O=C(NNS(=O)(=O)c1ccccc1)C1CC(c2cccnc2)=NO1 (configuration not stated)	-1.0	-1.3	x	2.6	-1.4
CCOn1c(=O)c(-c2cc3ccccc3o2)[n+]([O-])c2ccccc21	-2.1	-2.5	13.7	-0.7	4.5

High-throughput results as filed in PubChem BioAssay.
